STK33 kinase inh: human STK33 kinase inhibition; 0.073% of 320,000 active; purified STK33, MBP phosphorylation, ADP-Glo luminescence; inhibition, % at 10 µM;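 active = inhibition at or above 25%, using the most active replicate where run in duplicate; inactive = inhibition below 25%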
GSK3A inh: human GSK-3 alpha kinase inhibition | P49840 | ADP-Glo luminescence, 60 min | inhibition, % at 10 µM | 0.1% of 320,000 active;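 active = more than half of replicates show inhibition above 20%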;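 also: GST-tagged GSK-3 alpha with peptide substrate and 25 µM ATP; 0% = DMSO neutral wells and 100% = GW8510 positive control wells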
Target sequence (P49840 whole entry, looked up): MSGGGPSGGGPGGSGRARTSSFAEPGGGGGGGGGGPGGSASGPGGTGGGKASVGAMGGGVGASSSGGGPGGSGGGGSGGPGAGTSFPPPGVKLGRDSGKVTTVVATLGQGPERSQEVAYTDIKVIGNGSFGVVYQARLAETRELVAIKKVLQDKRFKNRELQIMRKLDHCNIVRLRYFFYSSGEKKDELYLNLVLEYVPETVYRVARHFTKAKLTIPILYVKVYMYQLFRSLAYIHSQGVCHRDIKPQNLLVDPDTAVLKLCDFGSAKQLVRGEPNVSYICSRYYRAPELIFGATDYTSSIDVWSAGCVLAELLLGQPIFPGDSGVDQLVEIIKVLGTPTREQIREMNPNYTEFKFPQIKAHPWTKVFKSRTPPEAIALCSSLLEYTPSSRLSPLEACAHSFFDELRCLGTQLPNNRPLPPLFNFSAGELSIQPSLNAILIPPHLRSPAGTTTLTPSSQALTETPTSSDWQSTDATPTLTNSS
CDK5 p35 inh: inhibitors of human CDK5/p35 kinase; Recombinant CDK5/p35, ADP-Glo luminescence, 60 min; 0.01% of 330,000 active; inhibition, % at 10 µM; Q00535+Q15078;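 active = highest replicate inhibition of at least 50% and at least 75% of replicates reaching 50%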;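 also: plate controls were DMSO neutral control for no effect and GW8510 at 10 µM for full effect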
DYRK1A inh: inhibitors of rat Dyrk1A kinase; Q63470; ADP-Glo luminescence, NFATc1 peptide; inhibition, % at 12.5 µM; 0.43% of 310,000 active; AID 504441; in the data active = inhibition above about 50%;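 also: plate controls were vehicle with enzyme for no effect and no enzyme for full effect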
GSK3B inh: blocks human GSK3beta kinase activity; P49841; activity score (negative = inhibition), % at 10 µM; 0.038% of 300,000 active; GST-GSK3beta kinase, ADP-Glo luminescence, 60 min; hits give low values; AID 2097;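 active = more than half of replicate wells score below -50%, meaning over 50% inhibition versus plate controls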;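 also: 0% = median DMSO wells and -100% = median GW8510 positive control wells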
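Test system: GST-tagged human GSK3beta kinase, cell-free; evaluation: activity score scaled between in-plate DMSO and GW8510 controls; measured by: ADP-Glo luminescence; incubation: 60 min reaction, RT; benchmarks: DMSO and 20 µM GW8510; reagent: peptide substrate plus 25 µM ATP (final); medium: Tris/MgCl2 kinase buffer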
* = called active by the depositor; nt = no result given. This is one part of a sample in which hits are shown more often than they occur.

SMILES | STK33 kinase inh | GSK3A inh | CDK5 p35 inh | DYRK1A inh | GSK3B inh
CCCn1nc(NC(=O)C(C)(C)C)c2cc3cc(OC)ccc3nc21 | 1 | 66* | 10 | 32 | -42
CCCC1=C(C(=O)OCC)C(c2sccc2C)n2ncnc2N1 (centres undefined) | 1 | 78* | -3 | -3 | -34
C/C(=N\O)c1ccc(Cl)c(Cl)c1 | 1 | -3 | nt | nt | 4
Cc1ccc(N2CC(NC(=O)C(=O)c3c[nH]c4ccccc34)CC2=O)cc1C (centres undefined) | -2 | -1 | -1 | -3 | -4
O=C(O)C(=O)Nc1nc(-c2ccc3c(c2)OCCO3)cs1 | 1 | 6 | -3 | -6 | 3
COc1ccc(-c2nn(-c3ccccc3)cc2/C=N/O)cc1 | 0 | 46 | 4 | 41 | -54*
CC(C)(C)C(=O)c1sc(Nc2ccccc2)nc1N | 2 | 82* | 30 | 21 | -64*
COc1cccc(-c2onc3ccc(C(=O)/C=C/N(C)C)cc23)c1 | 54* | 16 | 1 | 10 | 1
CCOC(=O)c1nnn(-c2nonc2N)c1-c1ccccc1Cl | 2 | 55* | 0 | 6 | -24
CSc1ccccc1NC(=O)CN(C)C(=O)Cn1c(=O)oc2ccccc21 | -1 | 1 | 1 | 1 | 1
Cc1[nH]nc2c1C(c1cccs1)C1=C(CC(C)(C)CC1=O)N2 (centres undefined) | 1 | 99* | 1 | nt | -82*
COc1ccccc1Nc1nc(NCCO)nc(N)c1[N+](=O)[O-] | 2 | 60* | nt | nt | -27
CSc1ccc(Cn2nnc(C(=O)NCc3ccccc3)c2N)cc1 | -2 | -3 | 0 | -3 | 3
CCc1cccc(C)c1NC(=O)c1ccc2nc(N3CCOCC3)sc2c1 | -2 | -1 | 1 | 0 | 4
CCCn1c2ccc(/C(C)=N\O)cc2c2cc(/C(C)=N/O)ccc21 | 44* | 1 | 0 | 3 | -2
COc1cccc(C2C3=C(CC(C)(C)CC3=O)Nc3n[nH]c(C)c32)c1 (centres undefined) | -1 | 78* | 7 | 7 | -86*
COC(=O)CCCNC(=O)c1ccc2[nH]c(C)c(C)c2c1 | 1 | -2 | 1 | nt | -4
Cc1ccccc1-n1c(C)cc(/C=C2/C(=N)N3C(c4ccccc4)=CSC3=NC2=O)c1C | -1 | -3 | 1 | 2 | 3
O=c1cc(-c2ccc(O)c(O)c2)oc2cc(O)cc(O)c12 | -1 | 27 | 15 | 91* | -35
Cc1[nH]cnc1C(=O)N/N=C/c1c(Cl)cccc1Cl | 27* | 33 | 26 | 28 | -29
O=C(/C=C/c1ccc(O)cc1)c1ccc(O)cc1O | 6 | -1 | 1 | 21 | 2
Cc1ccccc1NC(=O)NCc1ccccn1 | -2 | -2 | -2 | 7 | 2
COc1ccccc1C(=O)COC(=O)CNS(=O)(=O)c1ccc(C)cc1 | 0 | -1 | 0 | nt | 2
CSc1nc2ncc3c(n2n1)CC1c2ccccc2CCN1C3=O (centres undefined) | 0 | 72* | -2 | 0 | -27
Cc1sc2ncnc(N/N=C/c3cccc(O)c3)c2c1C | 28* | 6 | nt | 17 | -2
SMILES | STK33 kinase inh | GSK3A inh | CDK5 p35 inh | DYRK1A inh | GSK3B inh
O=C(O)C1C2C=CC(C2)C1C(=O)Nc1ccc(Cl)c(Cl)c1 (centres undefined) | -2 | -3 | -1 | 6 | 3
O=C(CSc1nnc(-c2ccc(O)cc2)o1)Nc1ccccc1 | -3 | 52* | 1 | 2 | nt
O=C1NCCc2c1[nH]c1ccccc21 | 3 | 5 | 0 | 23 | -1
Cc1ccc(CNc2nc(N)c([N+](=O)[O-])c(NCCO)n2)cc1 | 2 | 51* | 0 | nt | -39
CCOc1ccc(-c2cc(CCCC(=O)NCCCOC)no2)cc1 | 28* | 0 | -1 | -1 | 2
COCCCn1c(=O)c2ccccc2n(CC(=O)NC2CCCCC2)c1=O | 1 | -2 | 0 | -4 | -11
COC(=O)c1ccc2c(c1)C(=O)/C(=C/c1ccc(O)cc1)O2 | -1 | -2 | 1 | 26 | -17
Cn1c(=O)cc(C(=O)N/N=C/c2ccc(F)cc2)[nH]c1=O | 0 | -2 | 0 | 9 | 1
CC1CCc2sc(NC(=O)c3ccc(N4C(=O)CCC4=O)cc3)c(C(N)=O)c2C1 (centres undefined) | 1 | 0 | 2 | 14 | -4
Fc1cccc(Nc2nc(-c3ccncc3)nc3ccccc23)c1 | -1 | 0 | -1 | 2 | -75*
Cc1[nH]nc2c1C(c1ccc(O)cc1)C1=C(CC(C)(C)CC1=O)N2 (centres undefined) | 0 | 86* | 5 | 11 | -74*
COc1cc(C(=O)NCc2nnc(SCC(=O)NCCc3ccccc3)o2)cc(OC)c1OC | -2 | -2 | -1 | 0 | 2
Cn1nnnc1Sc1ncnc2scc(-c3cccs3)c12 | 1 | 5 | 5 | 59* | nt
CC1Cc2ccccc2N1c1ncnc(N)c1[N+](=O)[O-] (centres undefined) | 3 | 12 | 7 | 28 | -15
CCC(C)Nc1nc(N)c([N+](=O)[O-])c(NCCO)n1 (centres undefined) | 1 | 73* | 11 | 13 | -1
COc1ccc(C(=O)c2sc(NC(C)C)nc2N)cc1OC | -1 | 91* | -3 | 2 | nt
Cc1ccc2c(c1)N(CC(=O)OCC(=O)NCc1ccccc1)C(=O)CO2 | -2 | 2 | 0 | 8 | 1
COc1ccc(Nc2nc(N)c(C(=O)c3ccc(OC)cc3)s2)cc1 | 4 | 77* | 15 | nt | -65*
O=C1C(c2ccncc2)=C(O)c2ccccc21 | 27* | 4 | 3 | -2 | -2
OC1COC(c2ccccc2)OC1C1OC(c2ccccc2)OCC1O (centres undefined) | nt | nt | 0 | 5 | nt
CCOc1ccc(/C=C2\SC(=S)N(C)C2=O)cc1OC | -1 | 0 | nt | nt | -3
CCOC(=O)C1(CCOC)CCN(C2C3CC4CC(C3)CC2C4)CC1 (centres undefined) | 0 | 0 | -2 | -5 | 2
COc1cc(/C=N/n2c(C3CCCCC3)n[nH]c2=S)ccc1O | 34* | 24 | 9 | 14 | -10
COc1ccc(Nc2ncnc3ccccc23)c(OC)c1 | 2 | -1 | -1 | 11 | 2
O=C(CCSc1nnc2scc(-c3ccccc3)n12)NCc1ccc2c(c1)OCO2 | 0 | -3 | 1 | 1 | -1
CCCCCCCCN1[C@@H](CC(C)=O)c2cc(C(F)(F)F)ccc2S1(=O)=O | 0 | -2 | 0 | 5 | 3

High-throughput results as filed in PubChem.
